Experimental data gathered from unrelated publications.
Compare with care: the assays were run in different laboratories.

CN1C(=O)c2ccccc2[S@+]([O-])c2ccc(C(=O)NCCc3cccs3)cc21
Cmax (male C57BL/6 mouse, brain; intraperitoneal, 30 mg/kg, single dose): 1720 ng/g

CCOc1ccc(Cc2cc([C@@H]3O[C@H](CO)[C@@H](O)[C@H](O)[C@H]3O)ccc2Cl)cc1
Cmax (male C57BL/6 mouse, plasma; intravenous, 1 mg/kg): 1170 ng/mL

NC1(C(=O)N[C@@H](CCO)c2ccc(Cl)cc2)CCN(c2ncnc3[nH]ccc23)CC1
Cmax (male Swiss mouse, plasma; intraperitoneal, 25 mg/kg, single dose): ~8 µM

COc1ccc([C@@]23Oc4cc(OC)cc(OC)c4[C@]2(O)[C@H](O)[C@H](C(=O)N(C)C)[C@H]3c2ccccc2)cc1
Cmax (mouse, plasma; oral, 5 mg/kg): ~0.8 µM

COc1nc(-c2cc(C)c(N[C@@H](C)c3c(F)cc(F)cc3F)nn2)ccc1-n1cnc(C)c1
Cmax (male CD-1 mouse, plasma; oral, 5 mg/kg, single dose): 1010 ng/mL

CNC(=O)c1cc(Oc2ccc(NC(=O)Nc3ccc(Cl)c(C(F)(F)F)c3)c(F)c2)cc[n+]1[O-]
Cmax (mouse, plasma; oral, 10 mg/kg, single dose): 360 ng/mL

COc1ccc2nccc(N3CCc4c(cc(Cn5ccnc5)cc4-c4cn(C)nc4C(F)(F)F)C3=O)c2c1
Cmax (male CD-1 mouse, plasma; oral, 10 mg/kg): 1150 ng/mL

Cc1c(C(=O)NN2CCCCC2)nn(-c2ccc(Cl)cc2Cl)c1-c1ccc(Cl)cc1
Cmax (mouse, plasma; oral, 20 µmol/kg, single dose): 1.05 µM

CC(C)(C)c1ccc(O)c(CN(Cc2cc(C(C)(C)C)ccc2O)C2CCC(NC(N)=O)CC2)c1 (centres unmarked)
Cmax (male C57BL/6 mouse, brain; intraperitoneal, 25 mg/kg, single dose): 1610 ng/g

COc1ccc2nc(-c3ccccn3)c(N(C)c3ccc(F)cc3)n2c1
Cmax (male CD-1 mouse, plasma; oral, 50 mg/kg, fasted): 1440 ng/mL

Cc1cc(Nc2ccc(S(F)(F)(F)(F)F)cc2)n2ncnc2n1
Cmax (male Swiss mouse, plasma; oral, 100 mg/kg, single dose): 59 µM

C=CC(=O)N1CC2CC(n3nc(-c4ccc(C(=O)Nc5ccccn5)cc4)c4c(N)ncnc43)CC2C1 (centres unmarked)
Cmax (SCID mouse, plasma; oral, 3 mg/kg): 703 ng/mL

CN1CCN(C(=O)CN[C@@H]2C[C@H]2c2ccc(OCc3ccccc3)cc2)CC1
Cmax (mouse, plasma; intraperitoneal, 10 mg/kg): 542 ng/mL

CNC(=O)c1cc(OC)cc2c(N3CCc4c(cc(Cn5ccnc5)cc4-c4cn(C)nc4C(F)(F)F)C3=O)ccnc12
Cmax (male CD-1 mouse, plasma; oral, 50 mg/kg): 46100 ng/mL

CCn1ncc2c(Nc3ccc(OC(F)(F)F)cc3)ncnc21
Cmax (male BALB/c mouse, plasma; oral, 20 mg/kg): 263 ng/mL

CNCCN(C)c1cc(C#N)cc(CCc2cc(C)cc(N)n2)c1
Cmax (male BALB/c mouse, brain; oral, 10 mg/kg): 39.3 ng/g

CCc1ccc(Cc2cc([C@@H]3O[C@H](CO)[C@@H](O)[C@H](O)[C@H]3O)cc3c2CCC3)cc1
Cmax (male C57BL/6 mouse, plasma; intravenous, 1 mg/kg): 1300 ng/mL

CC[C@H](C)[C@@H]1NC(=O)[C@@](C)(NC(=O)[C@H](CCCNC(=N)N)NC(=O)[C@H](CC(C)C)NC(=O)[C@@H](NC(=O)[C@H](CCC(N)=O)NC(=O)[C@H](CC(C)C)NC(C)=O)[C@@H](C)O)CCCC=CCCC[C@@](C)(C(=O)N[C@@H](CC(C)C)C(=O)N[C@@H](Cc2ccc3ccccc3c2)C(N)=O)NC(=O)[C@H](CCCNC(=N)N)NC(=O)[C@H](CCC(N)=O)NC1=O
Cmax (male BALB/c mouse, plasma; intravenous, 5 mg/kg): 41 µM

CC(C)(O)c1cn(-c2ccc(-c3cccc(S(C)(=O)=O)c3)cc2)c(C(C)(C)c2ccccc2Cl)n1
Cmax (male C57BL/6 mouse, serum; oral, 10 mg/kg): 15 µM

CCc1cc(OC)c2nccc(N3CCc4c(cc(Cn5ccnc5)cc4-c4cn(C)nc4C(F)(F)F)C3=O)c2c1
Cmax (male CD-1 mouse, plasma; oral, 50 mg/kg): 29000 ng/mL

COc1ccc(C(O)COc2ccc(-c3csc(-c4ccc(OCC(O)c5ccc(OC)c(OC)c5)cc4)n3)cc2)cc1OC (centres unmarked)
Cmax (C57BL/6 mouse, plasma; oral, 75 mg/kg): 7680 ng/mL

NC[C@@H]1O[C@H](O[C@H]2[C@@H](O)[C@H](O[C@@H]3[C@@H](O)[C@H](N)C[C@H](N)[C@H]3O[C@H]3O[C@H](CO)[C@@H](O)[C@H](O)[C@H]3N)O[C@@H]2CO)[C@H](N)[C@@H](O)[C@@H]1O
Cmax (male BALB/c mouse, plasma; oral, 500 mg/kg): 690 ng/mL

NC(=O)c1cc(Oc2ccc(NC(=O)Nc3ccc(Cl)c(C(F)(F)F)c3)c(F)c2)cc[n+]1[O-]
Cmax (mouse, plasma; oral, 10 mg/kg, single dose): 22.9 ng/mL

CCc1cc(C(=O)NC)c2nccc(N3CCc4c(cc(Cn5ccnc5)cc4-c4cn(C)nc4C(F)(F)F)C3=O)c2c1
Cmax (male CD-1 mouse, plasma; oral, 50 mg/kg): 25100 ng/mL

COc1cc(C(=O)N2CCC(N3CCN(C)CC3)CC2)ccc1Nc1ncc2c(n1)N(C)c1ccccc1C(=O)N2C
Cmax (mouse, plasma; oral, 10 mg/kg): 1620 ng/mL

Cc1ccc(NC(=O)c2ccc(CN3CCN(C)CC3)cc2)cc1Nc1nccc(-c2cncc(-c3oncc3C)c2)n1
Cmax (male C57BL/6 mouse, plasma; oral, 100 mg/kg/day): 5060 ng/mL

COC(=O)CN(CCCc1ccccc1)CC(=O)N[C@@H](Cc1c[nH]cn1)c1nc(C)no1
Cmax (male C57BL/6 mouse, plasma; intraperitoneal, 30 mg/kg): 1000 ng/mL

Cc1nc2ccc(F)cc2n1-c1nc(N)c(F)c(Nc2ccc(C(F)(F)F)cc2)n1
Cmax (nude mouse, plasma; oral, 10 mg/kg): 1160 ng/mL

CC(C)(C)c1cc(NC(=O)Nc2ccc(Oc3ccnc4[nH]c(=O)cnc34)cc2F)n(-c2ccccc2)n1
Cmax (BALB/c mouse, plasma; intravenous, 2 mg/kg): 38.1 µM

CC(C)(O)c1cn(-c2ccc(-c3cc(F)c(CO)c(S(C)(=O)=O)c3)cc2F)c(C(C)(C)c2c(Cl)cccc2Cl)n1
Cmax (male C57BL/6 mouse, serum; oral, 10 mg/kg): 0.71 µM

CC(=O)O[C@H]1C(=O)[C@@]2(C)[C@H]([C@H](OC(=O)c3ccccc3)[C@]3(O)C[C@H](OC(=O)[C@H](O)[C@@H](NC(=O)c4ccccc4)c4ccccc4)C(C)=C1C3(C)C)[C@]1(OC(C)=O)CO[C@@H]1C[C@@H]2O
Cmax (SCID mouse, plasma; intraperitoneal, 10 mg/kg, single dose): 2100 ng/mL

CNC(=O)[C@H](Cc1c[nH]cn1)NC(=O)CN(CCCc1ccccc1)CC(=O)O
Cmax (male C57BL/6 mouse, plasma; intraperitoneal, 30 mg/kg): 11000 ng/mL

Cc1nc(-c2cnc(NC(C)C)n(C)c2=O)ccc1Oc1ccnc(-c2cnn(C)c2)c1
Cmax (female mouse, plasma; oral, 30 mg/kg, single dose): 9350 ng/mL

O=C(NO)c1ccc(CN(c2cnccn2)c2cnccn2)cc1
Cmax (male C57BL/6 mouse, plasma; oral, 200 mg/kg, multiple doses, once daily, tumour-bearing): 300 ng/mL

COc1cc2c(Nc3ccc(Cl)c(Cl)c3F)ncnc2cc1OC[C@@H]1C[C@@H]2CN(C)C[C@@H]2C1
Cmax (FVB mouse, plasma; oral, 70 mg/kg, single dose): 3780 ng/mL

CS(=O)(=O)CCNCc1ccc(-c2ccc3ncnc(Nc4ccc(OCc5cccc(F)c5)c(Cl)c4)c3c2)o1
Cmax (nude mouse, plasma; oral, 100 mg/kg, single dose): 15200 ng/mL

CSc1cc(Oc2ccnc3[nH]c(=O)cnc23)ccc1NC(=O)Nc1cc(C(C)(C)C)nn1-c1ccccc1
Cmax (BALB/c mouse, plasma; oral, 10 mg/kg): 54.2 µM

OC[C@H]1O[C@@H](c2ccc(Cl)c(Cc3ccc(O[C@H]4CCOC4)cc3)c2)[C@H](O)[C@@H](O)[C@@H]1O
Cmax (CD-1 mouse, plasma; oral, 10 mg/kg): 2460 ng/mL

C[C@H](NC(=O)C(C)(C)Oc1ccc(C(F)(F)F)cn1)[C@@H](Cc1ccc(Cl)cc1)c1cccc(C#N)c1
Cmax (mouse, plasma; oral, 6 µmol/kg, single dose): 0.7 µM

COc1nc(-c2cc(C)c(N[C@@H](C)c3ccc(F)cc3)nn2)ccc1-n1cnc(C)c1
Cmax (male CD-1 mouse, plasma; intravenous, 1 mg/kg, single dose): 768 ng/mL

CN1CCC[C@H](CN2c3ccccc3Sc3ccccc32)C1.Cl
Cmax (mouse, plasma; oral, 64 mg/kg, single dose): 1180 ng/mL

FC(F)(F)Oc1ccc(Nc2cc(-c3cn[nH]c3)ncn2)cc1
Cmax (male BALB/c mouse, plasma; oral, 20 mg/kg): 3400 ng/mL

Cn1cnc2c(F)c(Nc3ccc(Br)cc3Cl)c(C(=O)NOCCO)cc21
Cmax (nude mouse, liver; oral, 5 mg/kg, single dose, tumour-bearing): 1340 ng/g

Cc1ccc2cncc(N3CCc4c(cc(Cn5ccnc5)cc4-c4cn(C)nc4C(F)(F)F)C3=O)c2c1
Cmax (male CD-1 mouse, plasma; oral, 50 mg/kg): 6580 ng/mL

COc1nc(-c2cc(C)c(N[C@@H](C)c3cc(F)cc(F)c3)nn2)ccc1-n1cnc(C)c1
Cmax (male CD-1 mouse, plasma; intravenous, 1 mg/kg, single dose): 699 ng/mL

Nc1ncc(-c2ccncc2)nc1Nc1ccc2[nH]ccc2c1
Cmax (male C57BL/6 mouse, plasma; oral, 30 mg/kg): 7 µM

CC(C)Oc1c(NC(=O)c2ccc(NC(=O)[C@H](CC(N)=O)NC(=O)c3ccc(NC(=O)c4ccc(C#N)cc4)cc3)cc2)ccc(C(=O)Nc2ccc(C(=O)O)cc2)c1O
Cmax (male CD-1 mouse, plasma; subcutaneous, 5 mg/kg, single dose): 129 ng/mL
